Results from ChEMBL document CHEMBL2057143, “Identification of a class of novel tubulin inhibitors” (J Med Chem, 2012).
Blank lines part the entries; values can stand above or below the molecule they belong to. Active and inactive are the calls of the source. No cut-off for these calls is given here.

Assays:
[1] = tested on: SK-BR-3; assay: Binding affinity to alpha-tubulin in human SKBR3 cell lysate at 25 uM after 30 mins by mass spectrometric analysis; assay type: cell-free
How it was run: (§1)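 SKBR-3 cells (1.0 × 10^7) were lysed in NP-40 buffer with protease inhibitors and sonicated. Lysate was incubated with biotinylated probe (25 μM final) for 1 h at room temperature, then with neutravidin resin for 30 min. After five binding-buffer washes, bound proteins were eluted with buffer containing compound at 25 and 50 μM. Resin was boiled in SDS buffer. Samples were run on SDS-PAGE and silver-stained; bands were trypsin-digested in-gel and analysed by LC-QTOF/MS.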

[2] = tested on: SK-BR-3; assay: Binding affinity to beta-tubulin in human SKBR3 cell lysate at 25 uM after 30 mins by mass spectrometric analysis; assay type: cell-free; how it was run: as §1
[3] = biological target: Heat shock protein beta-1 (Homo sapiens) (UniProt P04792); assay: Binding affinity to Hsp27 in human SKBR3 cell lysate at 25 uM after 30 mins by mass spectrometric analysis; assay type: cell-free; conditions: SK-BR-3; how it was run: as §1
Sequence of Heat shock protein beta-1 (Homo sapiens) (P04792 whole entry): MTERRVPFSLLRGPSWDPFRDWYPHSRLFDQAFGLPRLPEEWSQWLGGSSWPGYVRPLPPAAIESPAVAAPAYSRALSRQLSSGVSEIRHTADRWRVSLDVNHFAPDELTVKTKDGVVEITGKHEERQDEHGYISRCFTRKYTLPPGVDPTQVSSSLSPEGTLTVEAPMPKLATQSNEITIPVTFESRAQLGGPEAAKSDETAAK

[4] = tested on: SK-BR-3; assay: Binding affinity to pure alpha-tubulin in human SKBR3 cell lysate at 25 to 50 uM after 1 hr by Western blot analysis; assay type: cell-free
How it was run: (§2)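 Pure proteins, 10 μM bovine brain tubulin or recombinant Hsp27, were tested in separate experiments. Each was incubated with 2 μM biotinylated probe for 1 h at room temperature, then with neutravidin resin for 30 min. After five washes with binding buffer, bound protein was eluted twice with buffer containing compound at 25 and 50 μM. Eluates and resin were denatured, run on SDS-PAGE, transferred to PVDF and probed with α-/β-tubulin or Hsp27 antibodies.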

[5] = tested on: SK-BR-3; assay: Binding affinity to pure beta-tubulin in human SKBR3 cell lysate at 25 to 50 uM after 1 hr by Western blot analysis; assay type: cell-free; how it was run: as §2
[6] = biological target: Heat shock protein beta-1 (Homo sapiens) (UniProt P04792); assay: Binding affinity to pure Hsp27 in human SKBR3 cell lysate at 25 to 50 uM after 1 hr by Western blot analysis; assay type: cell-free; conditions: SK-BR-3; how it was run: as §2
[7] = organism: Bos taurus; assay: Binding affinity to bovine brain tubulin at 2 uM after 1 hr by SDS-PAGE analysis in preincubated with 10 uM colchicine
How it was run: (§3)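 Bovine brain tubulin (10 μM) was preincubated with 10 μM colchicine or paclitaxel for 1 h at room temperature. It was then incubated with 2 μM biotinylated probe in binding buffer for 1 h at room temperature and loaded onto a neutravidin resin column for 30 min. The resin was washed five times with binding buffer, then twice with buffer containing compound (25, 50 μM). Eluates and resin were analysed by SDS-PAGE and Western blot with tubulin antibody.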

[8] = organism: Bos taurus; assay: Binding affinity to bovine brain tubulin at 2 uM after 1 hr by SDS-PAGE analysis in preincubated with 10 uM paclitaxel; how it was run: as §3
[9] = tested on: SK-BR-3; assay: Growth inhibition of human SKBR3 cells after 48 hrs by MTT assay; assay type: functional, cell-based; conditions: SK-BR-3, 48 h
How it was run: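 Cells were seeded for 24 h, then exposed to a range of compound concentrations (DMSO ≤0.1% final) for 48 h. MTT (0.5 mg/mL) was added for 2 h, formazan was dissolved in DMSO and A570 read. Six replicates; IC50 from nonlinear regression.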

[10] = biological target: Heat shock protein beta-1 (Homo sapiens) (UniProt P04792); assay: Induction of Hsp27 phosphorylation in human SKBR3 cells at 50 to 100 nM after 24 hrs by SDS-PAGE analysis; assay type: cell-based; conditions: SK-BR-3
How it was run: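 SKBR-3 cells were treated for 24 h with 50 and 100 nM nocodazole, with compound or KRIBB3 run alongside. Lysates (50 μg protein) were separated on 12% SDS-PAGE and transferred to PVDF. Membranes were blocked 1 h and probed for pSer78 Hsp27, with total Hsp27 and actin as loading controls, then detected by HRP secondary and ECL.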

[11] = organism: Bos taurus; assay: Inhibition of bovine brain tubulin polymerization after 20 mins by spectrophotometric analysis
[12] = biological target: T1, Tubulin (Homo sapiens) (UniProt P68371+Q9H4B7+P0DPH7+P68366+Q13509+Q71U36+P04350+Q3ZCM7+P07437+P68363+Q9BQE3+Q6PEY2+Q13885+Q9BVA1+Q9BUF5); assay: Inhibition of tubulin polymerization in human SKBR3 cells assessed as microtubule disorganization at 0.5 to 1 uM after 12 hrs by fluorescence microscopic analysis; assay type: cell-based; conditions: SK-BR-3
How it was run: (§4)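 SKBR-3 cells in chamber slides were grown to 70% confluence, then treated with 0.5 or 1 μM compound for 12 and 24 h; untreated cells and 0.05 μM nocodazole served as controls. Cells were fixed in 4% paraformaldehyde, permeabilized with 0.2% Triton X-100 and blocked with 2% goat serum. They were stained with biotinylated anti-tubulin (1:200, overnight 4 °C) plus Alexa Fluor 488 streptavidin and imaged by fluorescence microscopy.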

[13] = biological target: T1, Tubulin (Homo sapiens); assay: Inhibition of tubulin polymerization in human SKBR3 cells assessed as decrease in microtubule density at 0.5 to 1 uM after 12 hrs by fluorescence microscopic analysis; assay type: cell-based; conditions: SK-BR-3; how it was run: as §4
[14] = biological target: T1, Tubulin (Homo sapiens); assay: Inhibition of tubulin polymerization in human SKBR3 cells assessed as microtubule disorganization at 0.5 to 1 uM after 24 hrs by fluorescence microscopic analysis; assay type: cell-based; conditions: SK-BR-3; how it was run: as §4
[15] = biological target: T1, Tubulin (Homo sapiens); assay: Inhibition of tubulin polymerization in human SKBR3 cells assessed as decrease in microtubule density at 0.5 to 1 uM after 24 hrs by fluorescence microscopic analysis; assay type: cell-based; conditions: SK-BR-3; how it was run: as §4
[16] = biological target: Heat shock protein beta-1 (Homo sapiens) (UniProt P04792); assay: Binding affinity to pure Hsp27 in human SKBR3 cell lysate at 2 uM after 1 hr by Western blot analysis; conditions: SK-BR-3
[17] = biological target: Heat shock protein beta-1 (Homo sapiens) (UniProt P04792); assay: Inhibition of Hsp27 phosphorylation in human SKBR3 cells at 0.5 to 1 uM after 24 hrs by Western blot analysis; conditions: SK-BR-3

Activity [10]: Active
SMILES: COC(=O)Nc1nc2cc(C(=O)c3cccs3)ccc2[nH]1

IC50 [9]: 62.9 µM
SMILES: CN(c1ccc(NC(=O)c2ccc3c(c2)OCO3)cc1OCc1ccccc1)S(C)(=O)=O

More lines, now with the values behind:

SMILES: Cc1ccc(C)c(COc2cc(NC(=O)c3ccc4c(c3)OCO4)ccc2N(CCCCCCNC(=O)CCCC[C@H]2SC[C@H]3NC(=O)N[C@H]32)S(C)(=O)=O)c1
Activity [1]: Active
Activity [2]: Active
Activity [3]: Active
Activity [4]: Active
Activity [5]: Active
Activity [6]: Active
Activity [7]: inactive
Activity [8]: Active
IC50 [9]: 2 µM

SMILES: Cc1ccc(C)c(COc2cc(NC(=O)c3ccc4c(c3)OCO4)ccc2N(C)S(C)(=O)=O)c1
inhibition [11]: Dose-dependent effect
inhibition [12]: Active
inhibition [13]: Active
inhibition [14]: Active
inhibition [15]: Active

SMILES: CCc1cc(-c2oncc2-c2ccc(OC)cc2)c(O)cc1OC
Activity [16]: Active
inhibition [17]: Active

SMILES: Cc1ccc(C)c(COc2cc(NC(=O)Cc3ccccc3)ccc2N(C)S(C)(=O)=O)c1
IC50 [9]: 121 µM
